Experimental data published in ChEMBL document CHEMBL1649139, “A novel gene, erm(41), confers inducible macrolide resistance to clinical isolates of Mycobacterium abscessus but is absent from Mycobacterium chelonae” (2009).
≈ marks a conversion by molar mass, not a printed value.

Legend:
Assay type in all cases: functional
[1] = test system: Mycobacteroides abscessus; experiment: Antimicrobial activity against Mycobacterium abscessus isolate MAB30 at day 5 preincubated with 0.1 ug/ml for 3 days by broth microdilution method
Method in brief: (§1)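 Clarithromycin MIC by CLSI-conforming broth microdilution. Before testing, cultures were preincubated for 3 days, either in medium alone or in clarithromycin or erythromycin (tested range 0.01–1 μg/ml). Preincubation ran for at least two generations, judged by turbidity increase. Plates were read on day 3 and on extended incubation at days 5 to 14.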

[2] = test system: Mycobacteroides abscessus; experiment: Antimicrobial activity against Mycobacterium abscessus isolate MC720 at day 7 preincubated with 0.1 ug/ml for 3 days by broth microdilution method
Method in brief: (§2)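 Clarithromycin MIC by broth microdilution following CLSI guidelines. Before testing, organisms were preincubated for 3 days in medium alone or in clarithromycin or erythromycin (0.01–1 μg/ml), long enough for at least two generations judged by turbidity increase. MICs were read on day 3 and again on extended incubation out to day 14.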

[3] = test system: Mycobacteroides abscessus; experiment: Antimicrobial activity against Mycobacterium abscessus isolate MC723 at day 5 preincubated with 0.1 ug/ml for 3 days by broth microdilution method
Method in brief: (§3)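 Clinical M. abscessus isolates were preincubated for 3 days, either in medium alone or in clarithromycin or erythromycin at 0.01 to 1 μg/ml, allowing at least two generations of growth judged by turbidity. The clarithromycin MIC was then determined by CLSI-conforming broth microdilution, with plates read on day 3 and on extended incubation (days 5 to 14).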

[4] = test system: Mycobacteroides abscessus; experiment: Antimicrobial activity against Mycobacterium abscessus isolate MC879-2 at day 5 by broth microdilution method; conditions: isolate MC879-2, 120 h
[5] = test system: Mycobacteroides abscessus; experiment: Antimicrobial activity against Mycobacterium abscessus isolate MC720 at day 5 preincubated with 0.1 ug/ml for 3 days by broth microdilution method; method in brief: as §3
[6] = test system: Mycobacteroides abscessus; experiment: Antimicrobial activity against Mycobacterium abscessus isolate MC719 at day 7 preincubated with 0.1 ug/ml erythromycin for 3 days by broth microdilution method; method in brief: as §2
[7] = test system: Mycobacteroides abscessus; experiment: Antimicrobial activity against Mycobacterium abscessus isolate MC879-2 at day 3 preincubated with 0.1 ug/ml for 3 days by broth microdilution method
[8] = test system: Mycobacteroides abscessus; experiment: Antimicrobial activity against Mycobacterium abscessus isolate MC723 at day 7 preincubated with 0.1 ug/ml for 3 days by broth microdilution method; method in brief: as §2
[9] = test system: Mycobacteroides abscessus; experiment: Antimicrobial activity against Mycobacterium abscessus isolate MC724 at day 7 preincubated with 0.1 ug/ml erythromycin for 3 days by broth microdilution method
Method in brief: (§4)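 To test inducible resistance, cultures were preincubated for 3 days in clarithromycin or erythromycin, within 0.01–1 μg/ml. The period was set so cultures passed at least two generations, judged by turbidity increase. Clarithromycin MIC was then determined by CLSI-conforming broth microdilution and read on the stated day, from day 3 up to 14.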

[10] = test system: Mycobacteroides abscessus; experiment: Antimicrobial activity against Mycobacterium abscessus isolate MAB30 at day 14 by broth microdilution method; conditions: isolate MAB30, 336 h; method in brief: as §1
[11] = test system: Mycobacteroides abscessus; experiment: Antimicrobial activity against Mycobacterium abscessus isolate MC1082 at day 5 preincubated with 0.1 ug/ml erythromycin for 3 days by broth microdilution method; method in brief: as §1
[12] = test system: Mycobacteroides abscessus; experiment: Antimicrobial activity against Mycobacterium abscessus isolate MC958 on day 4 by broth microdilution method; conditions: isolate MC958, 96 h
[13] = test system: Mycobacteroides abscessus; experiment: Antimicrobial activity against Mycobacterium abscessus isolate MC720 at day 9 by broth microdilution method; conditions: isolate MC720, 216 h; method in brief: as §2
[14] = test system: Mycobacteroides abscessus; experiment: Antimicrobial activity against Mycobacterium abscessus isolate MC719 at day 5 preincubated with 0.1 ug/ml for 3 days by broth microdilution method; method in brief: as §3
[15] = test system: Mycolicibacterium smegmatis; experiment: Antimicrobial activity against Mycobacterium smegmatis transformed with erm allele Mycobacterium abscessus isolate MC879-2 preincubated with 2 ug/ml erythromycin for 20 to 24 hrs by broth microdilution method
[16] = test system: Mycobacteroides abscessus; experiment: Antimicrobial activity against Mycobacterium abscessus isolate MC720 at day 9 preincubated with 0.1 ug/ml for 3 days by broth microdilution method; method in brief: as §2
[17] = test system: Mycobacteroides abscessus; experiment: Antimicrobial activity against Mycobacterium abscessus isolate MC1028 at day 7 preincubated with 0.1 ug/ml erythromycin for 3 days by broth microdilution method; method in brief: as §1
[18] = test system: Mycobacteroides abscessus; experiment: Antimicrobial activity against Mycobacterium abscessus isolate MC1028 at day 9 preincubated with 0.1 ug/ml for 3 days by broth microdilution method; method in brief: as §1
[19] = test system: Mycobacteroides abscessus; experiment: Antimicrobial activity against Mycobacterium abscessus isolate MC958 at day 14 preincubated with 0.1 ug/ml erythromycin for 3 days by broth microdilution method; method in brief: as §4
[20] = test system: Mycobacteroides abscessus; experiment: Antimicrobial activity against Mycobacterium abscessus isolate MC723 at day 3 preincubated with 0.1 ug/ml for 3 days by broth microdilution method; method in brief: as §2
[21] = test system: Mycobacteroides abscessus; experiment: Antimicrobial activity against Mycobacterium abscessus isolate MC720 at day 14 preincubated with 0.1 ug/ml erythromycin for 3 days by broth microdilution method; method in brief: as §2
[22] = test system: Mycobacteroides abscessus; experiment: Antimicrobial activity against Mycobacterium abscessus isolate MC720 at day 7 preincubated with 0.1 ug/ml erythromycin for 3 days by broth microdilution method; method in brief: as §2
[23] = test system: Mycobacteroides abscessus; experiment: Antimicrobial activity against Mycobacterium abscessus isolate MC719 at day 9 preincubated with 0.1 ug/ml for 3 days by broth microdilution method; method in brief: as §2
[24] = test system: Mycobacteroides abscessus; experiment: Antimicrobial activity against Mycobacterium abscessus isolate MC879 at day 14 preincubated with 0.1 ug/ml for 3 days by broth microdilution method; method in brief: as §4
[25] = test system: Mycobacteroides abscessus; experiment: Antimicrobial activity against Mycobacterium abscessus isolate MC1448 at day 7 preincubated with 0.1 ug/ml erythromycin for 3 days by broth microdilution method; method in brief: as §2
[26] = test system: Mycobacteroides abscessus; experiment: Antimicrobial activity against Mycobacterium abscessus isolate MC724 at day 3 preincubated with 0.1 ug/ml erythromycin for 3 days by broth microdilution method; method in brief: as §4
[27] = test system: Mycobacteroides abscessus; experiment: Antimicrobial activity against Mycobacterium abscessus isolate MC1448 at day 14 preincubated with 0.1 ug/ml erythromycin for 3 days by broth microdilution method; method in brief: as §1
[28] = test system: Mycobacteroides abscessus; experiment: Antimicrobial activity against Mycobacterium abscessus isolate MC724 at day 5 by broth microdilution method; conditions: isolate MC724, 120 h
Method in brief: (§5)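 Clarithromycin MIC by broth microdilution following CLSI guidelines. Organisms were preincubated […], for 3 days before the assay. This allowed at least two generations, judged by the rise in turbidity. The MIC was read at the stated day, with incubation extended from day 3 to as long as 14 days.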

[29] = test system: Mycolicibacterium smegmatis; experiment: Antimicrobial activity against Mycobacterium smegmatis transformed with erm allele Mycobacterium abscessus isolate MC958 preincubated with 2 ug/ml erythromycin for 20 to 24 hrs by broth microdilution method
[30] = test system: Mycobacteroides abscessus; experiment: Antimicrobial activity against Mycobacterium abscessus isolate MC958 at day 7 by broth microdilution method; conditions: isolate MC958, 168 h; method in brief: as §5
[31] = test system: Mycobacteroides abscessus; experiment: Antimicrobial activity against Mycobacterium abscessus isolate MC720 at day 9 preincubated with 0.1 ug/ml erythromycin for 3 days by broth microdilution method; method in brief: as §2
[32] = test system: Mycobacteroides abscessus; experiment: Antimicrobial activity against Mycobacterium abscessus isolate MC723 at day 9 preincubated with 0.1 ug/ml erythromycin for 3 days by broth microdilution method; method in brief: as §2
[33] = test system: Mycobacteroides abscessus; experiment: Antimicrobial activity against Mycobacterium abscessus isolate MC720 at day 14 by broth microdilution method; conditions: isolate MC720, 336 h; method in brief: as §2
[34] = test system: Mycobacteroides abscessus; experiment: Antimicrobial activity against Mycobacterium abscessus isolate MC958 at day 5 preincubated with 0.1 ug/ml erythromycin for 3 days by broth microdilution method; method in brief: as §3
[35] = test system: Mycobacteroides abscessus; experiment: Antimicrobial activity against Mycobacterium abscessus isolate MC879 at day 5 by broth microdilution method; conditions: isolate MC879, 120 h; method in brief: as §5

## CC[C@H]1OC(=O)[C@H](C)[C@@H](O[C@H]2C[C@@](C)(OC)[C@@H](O)[C@H](C)O2)[C@H](C)[C@@H](O[C@@H]2O[C@H](C)C[C@H](N(C)C)[C@H]2O)[C@](C)(OC)C[C@@H](C)C(=O)[C@H](C)[C@@H](O)[C@]1(C)O [CLARITHROMYCIN]
[1]
  MIC: ≤ 0.5 µg/mL
[2]
  MIC: > 32 µg/mL
[3]
  MIC: 4 µg/mL (≈ 5.35 µM)
[4]
  MIC: > 32 µg/mL
[5]
  MIC: 4 µg/mL (≈ 5.35 µM)
[6]
  MIC: > 32 µg/mL
[7]
  MIC: > 32 µg/mL
[8]
  MIC: > 32 µg/mL
[9]
  MIC: > 32 µg/mL
[10]
  MIC: ≤ 0.5 µg/mL
[11]
  MIC: ≤ 0.5 µg/mL
[12]
  MIC: ≤ 2 µg/mL
[13]
  MIC: > 32 µg/mL
[14]
  MIC: 4 µg/mL (≈ 5.35 µM)
[15]
  MIC: 16 µg/mL
[16]
  MIC: > 32 µg/mL
[17]
  MIC: ≤ 0.5 µg/mL
[18]
  MIC: ≤ 0.5 µg/mL
[19]
  MIC: > 32 µg/mL
[20]
  MIC: ≤ 0.5 µg/mL
[21]
  MIC: > 32 µg/mL
[22]
  MIC: > 32 µg/mL
[23]
  MIC: > 32 µg/mL
[24]
  MIC: > 32 µg/mL
[25]
  MIC: > 32 µg/mL
[26]
  MIC: ≤ 0.5 µg/mL
[27]
  MIC: > 32 µg/mL
[28]
  MIC: 1 µg/mL (≈ 1.34 µM)
[29]
  MIC: 16 µg/mL
[30]
  MIC: 8 µg/mL (≈ 10.7 µM)
[31]
  MIC: > 32 µg/mL
[32]
  MIC: > 32 µg/mL
[33]
  MIC: > 32 µg/mL
[34]
  MIC: 4 µg/mL
[35]
  MIC: 1 µg/mL (≈ 1.34 µM)
